Experimental data: ChEMBL document CHEMBL4043283, “Discovery and Preclinical Development of IIIM-290, an Orally Active Potent Cyclin-Dependent Kinase Inhibitor” (J Med Chem, 2018)
The source made the active and inactive calls. No cut-off for these calls is given here.

What was measured:
CDK3/Cyclin E = CDK3/Cyclin E (Homo sapiens, UniProt Q00526); experiment: Inhibition of CDK3/cyclin E (unknown origin) after 30 mins in presence of [33P]-gamma-ATP by filter binding assay; type: protein-complex assay
Chain of CDK3/Cyclin E (P24864 whole entry): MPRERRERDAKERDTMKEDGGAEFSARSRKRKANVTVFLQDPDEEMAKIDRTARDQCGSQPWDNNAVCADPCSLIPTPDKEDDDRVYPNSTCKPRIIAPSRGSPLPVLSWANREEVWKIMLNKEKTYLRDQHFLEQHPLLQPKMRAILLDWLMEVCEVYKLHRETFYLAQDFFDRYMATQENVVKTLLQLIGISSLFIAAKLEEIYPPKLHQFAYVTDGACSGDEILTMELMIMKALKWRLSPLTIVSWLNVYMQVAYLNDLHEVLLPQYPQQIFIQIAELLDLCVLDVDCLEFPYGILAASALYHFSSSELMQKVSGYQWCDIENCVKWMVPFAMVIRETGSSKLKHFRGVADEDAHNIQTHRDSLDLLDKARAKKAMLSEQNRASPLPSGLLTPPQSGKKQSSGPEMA
Chain of CDK3/Cyclin E (Q00526 whole entry): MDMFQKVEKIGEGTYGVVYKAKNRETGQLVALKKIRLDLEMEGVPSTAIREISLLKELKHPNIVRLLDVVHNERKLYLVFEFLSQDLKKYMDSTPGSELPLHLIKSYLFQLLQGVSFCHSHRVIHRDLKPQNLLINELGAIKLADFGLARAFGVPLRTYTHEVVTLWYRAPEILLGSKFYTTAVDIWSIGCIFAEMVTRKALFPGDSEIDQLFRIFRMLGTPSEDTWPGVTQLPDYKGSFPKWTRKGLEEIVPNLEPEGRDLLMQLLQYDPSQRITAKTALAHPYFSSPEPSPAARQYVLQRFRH

[1] = target: CDK4/Cyclin D3 (Homo sapiens) (UniProt P11802+P30281); experiment: Inhibition of full length wild type human CDK4/cyclin D3 expressed in mammalian expression system at 0.5 uM by KINOMEscan method relative to control
Outline: (§1)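 Competition binding screen (KINOMEscan) at 0.5 μM; primary binding read out as % of control, lower values indicating stronger interaction.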

[2] = target: Receptor tyrosine-protein kinase erbB-3 (Homo sapiens) (UniProt P21860); experiment: Inhibition of partial length wild type human ERBB3 expressed in mammalian expression system at 0.5 uM by KINOMEscan method relative to control; outline: as §1
Chain of Receptor tyrosine-protein kinase erbB-3 (Homo sapiens) (P21860 whole entry): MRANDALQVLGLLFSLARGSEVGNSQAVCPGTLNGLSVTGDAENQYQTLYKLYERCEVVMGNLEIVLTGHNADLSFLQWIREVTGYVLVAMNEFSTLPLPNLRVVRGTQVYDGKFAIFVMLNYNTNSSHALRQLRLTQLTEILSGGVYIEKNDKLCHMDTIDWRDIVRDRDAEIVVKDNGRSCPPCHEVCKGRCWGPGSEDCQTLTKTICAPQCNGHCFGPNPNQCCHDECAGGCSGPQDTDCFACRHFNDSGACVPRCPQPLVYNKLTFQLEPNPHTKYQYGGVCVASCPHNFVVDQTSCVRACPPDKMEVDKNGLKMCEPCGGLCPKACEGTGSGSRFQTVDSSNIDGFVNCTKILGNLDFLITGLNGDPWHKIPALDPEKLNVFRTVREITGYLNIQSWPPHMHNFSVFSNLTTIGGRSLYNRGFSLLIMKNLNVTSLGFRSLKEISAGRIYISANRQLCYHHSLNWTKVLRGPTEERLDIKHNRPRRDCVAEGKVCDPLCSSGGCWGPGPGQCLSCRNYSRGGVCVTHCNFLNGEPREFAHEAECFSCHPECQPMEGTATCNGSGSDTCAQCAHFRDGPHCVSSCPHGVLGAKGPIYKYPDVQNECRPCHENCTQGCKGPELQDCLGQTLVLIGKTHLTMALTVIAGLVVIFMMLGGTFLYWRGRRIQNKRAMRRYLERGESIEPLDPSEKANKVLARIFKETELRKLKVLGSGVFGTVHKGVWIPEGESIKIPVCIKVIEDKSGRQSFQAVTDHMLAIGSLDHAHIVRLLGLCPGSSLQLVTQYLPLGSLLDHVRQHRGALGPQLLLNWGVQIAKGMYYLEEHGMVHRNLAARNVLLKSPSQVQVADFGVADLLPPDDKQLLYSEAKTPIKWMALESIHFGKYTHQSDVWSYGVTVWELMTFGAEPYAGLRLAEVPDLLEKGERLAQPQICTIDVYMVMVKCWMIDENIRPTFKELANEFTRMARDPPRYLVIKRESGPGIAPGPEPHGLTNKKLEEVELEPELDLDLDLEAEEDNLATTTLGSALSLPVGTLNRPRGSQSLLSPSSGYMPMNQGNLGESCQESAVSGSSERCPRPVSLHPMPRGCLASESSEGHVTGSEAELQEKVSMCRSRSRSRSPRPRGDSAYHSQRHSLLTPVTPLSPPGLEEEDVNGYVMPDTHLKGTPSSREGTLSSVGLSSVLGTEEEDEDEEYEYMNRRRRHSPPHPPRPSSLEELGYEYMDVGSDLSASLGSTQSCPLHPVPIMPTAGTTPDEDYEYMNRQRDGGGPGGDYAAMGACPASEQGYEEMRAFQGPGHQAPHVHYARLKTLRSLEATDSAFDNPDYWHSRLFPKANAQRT

[3] = target: PRKCE (protein kinase C epsilon) (Homo sapiens, UniProt Q02156); experiment: Inhibition of partial length wild type human PRKCE expressed in mammalian expression system at 0.5 uM by KINOMEscan method relative to control; outline: as §1
Chain of PRKCE (protein kinase C epsilon) (Q02156 whole entry): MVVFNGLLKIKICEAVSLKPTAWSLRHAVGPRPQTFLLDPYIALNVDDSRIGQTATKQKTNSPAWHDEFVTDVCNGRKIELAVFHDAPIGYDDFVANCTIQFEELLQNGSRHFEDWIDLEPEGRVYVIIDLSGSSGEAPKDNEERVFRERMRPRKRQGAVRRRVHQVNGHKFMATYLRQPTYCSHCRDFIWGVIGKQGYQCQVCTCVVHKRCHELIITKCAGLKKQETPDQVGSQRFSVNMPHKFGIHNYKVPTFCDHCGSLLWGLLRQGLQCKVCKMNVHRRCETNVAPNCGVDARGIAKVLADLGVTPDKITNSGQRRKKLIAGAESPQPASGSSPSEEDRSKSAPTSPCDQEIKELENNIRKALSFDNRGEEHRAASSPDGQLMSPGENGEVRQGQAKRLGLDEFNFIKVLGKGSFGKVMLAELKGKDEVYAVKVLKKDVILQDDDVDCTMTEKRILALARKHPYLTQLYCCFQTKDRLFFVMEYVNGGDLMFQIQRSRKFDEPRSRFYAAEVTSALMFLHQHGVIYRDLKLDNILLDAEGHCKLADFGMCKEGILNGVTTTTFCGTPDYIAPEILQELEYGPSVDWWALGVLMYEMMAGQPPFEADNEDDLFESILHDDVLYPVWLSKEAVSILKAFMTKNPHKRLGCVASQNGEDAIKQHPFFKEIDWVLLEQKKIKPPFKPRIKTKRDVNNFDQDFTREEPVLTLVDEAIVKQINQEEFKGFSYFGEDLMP

[4] = target: Voltage-gated inwardly rectifying potassium channel KCNH2 (Homo sapiens, UniProt Q12809); experiment: Inhibition of [3H]-astemizole binding to human ERG expressed in HEK293 cell membranes by scintillation counting method
Chain of Voltage-gated inwardly rectifying potassium channel KCNH2 (Q12809 whole entry): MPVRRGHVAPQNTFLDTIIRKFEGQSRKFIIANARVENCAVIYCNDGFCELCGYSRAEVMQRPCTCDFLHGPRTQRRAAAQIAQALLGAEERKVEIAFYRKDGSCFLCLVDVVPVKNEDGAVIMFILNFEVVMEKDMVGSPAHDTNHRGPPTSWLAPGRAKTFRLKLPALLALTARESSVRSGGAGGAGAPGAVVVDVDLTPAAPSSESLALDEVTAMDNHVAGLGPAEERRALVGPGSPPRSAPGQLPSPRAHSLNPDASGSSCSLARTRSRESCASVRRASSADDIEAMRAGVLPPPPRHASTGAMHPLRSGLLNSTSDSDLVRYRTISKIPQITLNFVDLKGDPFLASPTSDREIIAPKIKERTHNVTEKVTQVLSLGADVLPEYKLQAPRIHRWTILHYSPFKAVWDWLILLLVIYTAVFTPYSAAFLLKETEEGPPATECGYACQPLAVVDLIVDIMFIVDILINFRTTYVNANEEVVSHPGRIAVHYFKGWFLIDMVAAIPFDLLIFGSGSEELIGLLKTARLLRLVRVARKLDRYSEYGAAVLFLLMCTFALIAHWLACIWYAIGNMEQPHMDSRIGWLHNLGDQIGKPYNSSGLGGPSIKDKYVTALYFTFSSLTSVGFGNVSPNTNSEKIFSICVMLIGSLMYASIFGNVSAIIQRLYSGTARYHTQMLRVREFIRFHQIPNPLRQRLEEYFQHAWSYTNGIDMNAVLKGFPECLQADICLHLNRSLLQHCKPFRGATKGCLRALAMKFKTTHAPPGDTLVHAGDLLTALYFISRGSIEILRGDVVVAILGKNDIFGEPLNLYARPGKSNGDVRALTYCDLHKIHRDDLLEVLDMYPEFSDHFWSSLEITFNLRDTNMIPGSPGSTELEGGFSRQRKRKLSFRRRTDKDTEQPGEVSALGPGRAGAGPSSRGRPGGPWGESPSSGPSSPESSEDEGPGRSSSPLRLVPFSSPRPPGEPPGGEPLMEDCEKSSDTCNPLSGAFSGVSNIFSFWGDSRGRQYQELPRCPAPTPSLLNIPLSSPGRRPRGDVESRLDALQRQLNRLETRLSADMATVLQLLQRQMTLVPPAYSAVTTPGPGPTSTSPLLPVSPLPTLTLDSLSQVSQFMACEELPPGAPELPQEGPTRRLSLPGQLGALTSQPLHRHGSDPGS

PANC-1 = experiment: Growth inhibition of human PANC1 cells after 48 hrs by MTT assay; type: functional; settings: PANC-1, 48 h
Outline: (§2)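 Cancer cell lines sourced from the National Cancer Institute (USA). Cells kept in appropriate growth medium at 37 °C, 95% humidity, 5% CO2. Antiproliferation read by tetrazolium (MTT) assay. GI50 values were determined only for compounds selected after an initial single-concentration screen.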

LOX IMVI = experiment: Growth inhibition of human LOXIMVI cells after 48 hrs by MTT assay; type: functional; outline: as §2
MIA PaCa-2 [5] = experiment: Induction of apoptosis in human MIAPaCa2 cells assessed as intracellular vesicle formation after 24 hrs by scanning electron microscopy; type: functional, cell-based
Outline: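 Cells exposed to different compound concentrations for 24 h on coverslips, fixed in 2.5% glutaraldehyde in 0.1 M phosphate buffer pH 7.2 (4 °C, 24 h), postfixed in 1% OsO4 4 h, ethanol-dehydrated, critical-point dried with HMDS, gold-coated, imaged at 20 kV.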

MIA PaCa-2 [6] = experiment: Induction of apoptosis in human MIAPaCa2 cells assessed as caspase-7 cleavage by Western blot method; type: functional, cell-based
Outline: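 Lysate protein quantified against a BSA standard; 70 μg resolved by SDS-PAGE, transferred to PVDF overnight at 4 °C, 30 V; blocked 1 h in 5% nonfat milk/TBST; primary antibodies 2–4 h, HRP anti-mouse secondary 1 h; ECL detection on X-ray film.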

[7] = Metabolic stability in mouse plasma assessed as parent compound remaining after 8 hrs by HPLC method; type: ADME, cell-free; settings: read-out: Stability
[8] = Protein binding in human plasma at 3 uM after 5 hrs by equilibrium dialysis method; type: ADME, cell-free; settings: read-out: PPB (converted)
Cytochrome P450 2C9 = Cytochrome P450 2C9 (Homo sapiens, UniProt P11712); experiment: Inhibition of human CYP2C9 using fluorogenic substrate preincubated with co-factor for 10 mins followed by enzyme-substrate addition by fluorometric method; type: ADME
Chain of Cytochrome P450 2C9 (P11712 whole entry): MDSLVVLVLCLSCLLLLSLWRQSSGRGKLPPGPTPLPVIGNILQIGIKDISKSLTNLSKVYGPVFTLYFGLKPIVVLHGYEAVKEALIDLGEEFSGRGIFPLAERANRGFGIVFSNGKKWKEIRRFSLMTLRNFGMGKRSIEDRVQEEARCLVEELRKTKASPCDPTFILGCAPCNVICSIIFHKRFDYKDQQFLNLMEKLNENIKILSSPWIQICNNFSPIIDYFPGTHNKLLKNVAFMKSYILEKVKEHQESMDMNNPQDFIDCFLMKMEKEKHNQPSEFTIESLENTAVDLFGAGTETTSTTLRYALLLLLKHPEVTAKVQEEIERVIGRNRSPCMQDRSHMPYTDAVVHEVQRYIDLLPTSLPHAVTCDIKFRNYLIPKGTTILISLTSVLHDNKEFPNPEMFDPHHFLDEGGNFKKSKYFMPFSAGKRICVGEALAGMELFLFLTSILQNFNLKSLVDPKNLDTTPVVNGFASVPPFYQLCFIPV
Outline: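 Cofactor plus test item or vehicle, in triplicate, preincubated 10 min at 37 °C; prewarmed enzyme–substrate mix added and incubated at 37 °C with shaking. Quench: acetonitrile (CYP2C19, CYP3A4) or 0.25 M Tris in 60% methanol (CYP2C9, CYP2D6). Metabolite fluorescence read; % inhibition computed against enzyme controls and enzyme-free blanks.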

[9] = Intrinsic clearance in monkey liver microsomes assessed per mg of protein at 100 uM after 30 mins by LC-MS/MS analysis; type: ADME, Macaca mulatta, microsome; settings: rhesus monkey, read-out: CLH
[10] = Intrinsic clearance in monkey hepatocytes assessed per million cells at 3 uM after 180 mins by LC-MS/MS analysis; type: ADME, cell-based, Macaca mulatta, Hepatocyte; settings: rhesus monkey, read-out: CLH
[11] = Half life in mouse liver S9 fraction preincubated for 5 mins followed by NADPH addition measured after 30 mins by LC-MS/MS analysis; type: ADME, tissue-based
Outline: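 Parent loss followed over time to give half-life, with NADPH as cofactor for microsomal phase I metabolism.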

[12] = Half life in monkey liver S9 fraction preincubated for 5 mins followed by NADPH addition measured after 30 mins by LC-MS/MS analysis; type: ADME, tissue-based, Macaca mulatta; settings: rhesus monkey
Liver = experiment: Intrinsic clearance in rat liver S9 fraction assessed per mg of protein preincubated for 5 mins followed by NADPH addition measured after 30 mins by LC-MS/MS analysis; type: ADME, tissue-based; settings: s9, 0.5 h
[13] = Half life in Sprague-Dawley rat at 3 mg/kg, po by LC-MS/MS analysis; type: ADME, organism-based; settings: in vivo
[14] = Half life in Sprague-Dawley rat at 30 mg/kg, po by LC-MS/MS analysis; type: ADME, organism-based; settings: in vivo
[15] = Pancreas to plasma partition coefficient, Kp of the compound in BALB/c mouse at 30 mg/kg, po measured at 8 hrs; type: ADME, organism-based; settings: pancreas and plasma
Lung = experiment: Drug uptake in Sprague-Dawley rat lung at 30 mg/kg, po after 8 hrs; type: ADME, organism-based; settings: in vivo
Mus musculus [16] = experiment: Toxicity in Swiss albino mouse allografted with Swiss mouse EAC assessed as mortality at 70 to 100 mg/kg, po administered for 9 day; type: organism-based; settings: in vivo, 216 h
Mus musculus [17] = experiment: Toxicity in CD1 nude mouse xenografted with human HCT116 cells assessed as mortality at 50 mg/kg, po qd administered on day 10 to 25 post tumor inoculation; type: organism-based; settings: in vivo
Mus musculus [18] = experiment: Toxicity in CD1 nude mouse xenografted with human MOLT4 cells assessed as mortality at 50 mg/kg, po qd administered on day 10 to 25 post tumor inoculation; type: organism-based; settings: in vivo
[19] = Ratio of Cmax in BALB/c mouse at 30 mg/kg, po to GI50 for human MIAPaCa2 cells
[20] = Ratio of Cmax in Sprague-Dawley rat at 30 mg/kg, po to GI50 for human HL60 cells
HCT-116 = experiment: Antitumor activity against human HCT116 cells xenografted in CD1 nude mouse assessed as tumor growth inhibition at 25 mg/kg, po qd administered on day 10 to 25 post tumor inoculation; type: functional, organism-based
[21] = Apparent permeability across basolateral to apical side in human Caco2 cells after 90 mins by LC-MS/MS analysis; type: ADME, cell-based; settings: Caco-2
Salmonella typhimurium [22] = experiment: Mutagenicity in Salmonella typhimurium TA100 at 50 ug/plate in presence of liver S9 fraction by Ames test; type: toxicity; settings: salmonella enterica subsp. enterica serovar typhimurium
Salmonella typhimurium [23] = experiment: Mutagenicity in Salmonella typhimurium TA102 at 50 ug/plate in presence of liver S9 fraction by Ames test; type: toxicity; settings: salmonella enterica subsp. enterica serovar typhimurium
Salmonella typhimurium [24] = experiment: Mutagenicity in Salmonella typhimurium TA1537 at 50 ug/plate in absence of liver S9 fraction by Ames test; type: toxicity; settings: salmonella enterica subsp. enterica serovar typhimurium
Salmonella typhimurium [25] = experiment: Mutagenicity in Salmonella typhimurium TA1535 at 50 ug/plate in absence of liver S9 fraction by Ames test; type: toxicity; settings: salmonella enterica subsp. enterica serovar typhimurium
Salmonella typhimurium [26] = experiment: Mutagenicity in Salmonella typhimurium TA100 at 50 ug/plate in absence of liver S9 fraction by Ames test; type: toxicity; settings: salmonella enterica subsp. enterica serovar typhimurium
PBL = experiment: Genotoxicity in human PBL at 0.125 to 2 ug/ml in presence of cytokinesis blocking agent cytochalasin B and liver S9 fraction by micronucleus test; type: toxicity, cell-based

SMILES: CN1CC[C@H](c2c(O)cc(O)c3c(=O)cc(/C=C/c4c(Cl)cccc4Cl)oc23)[C@H](O)C1
- IC50 (CDK3/Cyclin E): > 1000 nM
- inhibition [1]: > 98%
- inhibition [2]: > 98%
- inhibition at 0.5 µM [3]: > 98%
- IC50 [4]: > 50 µM
- GI50 (PANC-1): 4 µM
- GI50 (LOX IMVI): 4 µM
- Activity (MIA PaCa-2 [5]): Active
- Activity (MIA PaCa-2 [6]): Dose-dependent effect
- remaining at 8 h [7]: 94%
- fraction unbound at 5 h, 3 µM [8]: 0.033
- IC50 (Cytochrome P450 2C9): > 20 µM
- microsomal CLint at 100 µM [9]: 54.8 µL/min/mg
- hepatocyte CLint at 3 µM [10]: 10.6 µL/min/1e6 cells
- half-life [11]: 86 min
- half-life [12]: 56 min
- CLint (Liver): 45 µL/min/mg
- half-life [13]: 280 min
- half-life [14]: 194 min
- Kp at 8 h [15]: 6.79
- Drug uptake (Lung): Active
- Activity (Mus musculus [16]): Non-Toxic
- Activity (Mus musculus [17]): Non-Toxic
- Activity (Mus musculus [18]): Non-Toxic
- Ratio [19]: 4
- Ratio [20]: 4
- TGI (HCT-116): inactive
- Papp B→A at 1.5 h [21]: 3.9 ×10⁻⁶ cm/s
- Activity (Salmonella typhimurium [22]): Non-Toxic
- Activity (Salmonella typhimurium [23]): Non-Toxic
- Activity (Salmonella typhimurium [24]): Non-Toxic
- Activity (Salmonella typhimurium [25]): Non-Toxic
- Activity (Salmonella typhimurium [26]): Non-Toxic
- Activity (PBL): Non-Toxic
